In publication PMC7157925 (Steroids, 2003):

Key:
HSV-2 strain G = experiment: Antiviral assay, reduction of virus plaque formation in Vero cells; assay type: cell-based, herpes simplex virus type 2; conditions: at a concentration up to 50 μg/ml
HSV-2 = experiment: Virucidal assay; set-up: species or system herpes simplex virus type 2; conditions: HSV-2 suspension incubated with compound 1 h at 37 °C
Procedure, shortened: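 HSV-2 strain G suspension (4×10^5 PFU) mixed with an equal volume of maintenance medium (MEM, 1.5% bovine serum), with or without various concentrations of test compound, 1 h at 37 °C. Samples then diluted in cold maintenance medium, and residual infectivity titrated by plaque formation on Vero cells. Compound stock 10 mg/ml in DMSO, filter-sterilized. VC50 is the concentration inactivating virions by 50%.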

[1] = test system: endothelin-converting enzyme; conditions: ref [20]; cited from earlier work

Structure (SMILES)	Activity against HSV-2 (HSV-2 strain G)	VC50, concentration required to inactivate virus by 50%±S.D. (HSV-2) [µg/mL]	Activity in the endothelin-converting enzyme assay [1]
CC(C)CCC[C@@H](C)[C@H]1CC[C@H]2[C@@H]3CC[C@H]4C[C@H](O)[C@@H](O)C[C@]4(C)[C@H]3CC[C@]12C [Compound 5, 2β,3α-Dihydroxy-5α-cholestane]	not active	> 100	
C=CCCC[C@@H](C)[C@H]1CC[C@H]2[C@@H]3CC[C@H]4C[C@H](OS(=O)(=O)O)[C@@H](OS(=O)(=O)O)C[C@]4(C)[C@H]3CC[C@]12C [Compound 19, Halistanol disulfate B]			active
